# Results as given in paper PMC10644204 (Pharmacology Research & Perspectives, 2023).
# Values joined by “and” are separate entries in the source; they are usually repeats but may differ in a detail not shown here. Equal entries are not always repeated.
# Experiments:
# [1] = test system: healthy participants; experiment: Safety assessments; format: in vivo, human
# In short: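 Part 2 healthy participants confined from Day −2 of period 1 to Day 9 of period 4. […] AEs monitored throughout, recording duration, severity, causality and outcome, alongside safety ECGs, laboratory tests, physical examination and vital signs.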
# [2] = Plasma pharmacokinetics, part 2 main QTc study; format: in vivo, human; conditions: for Cτ, geometric mean (%CVb): moderate-fat meal, Day 7, n = 40
# In short: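 Moderate-fat meal 30 min before each dose. Plasma sampled predose on Days 1, 5, 6 and 7, and on Day 7 at 0.5–24 h postdose. Test compound assayed by validated UHPLC-MS/MS (3.00–1000 ng mL−1).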
# [3] = test system: HIV‐1; conditions: GSK'254 200 mg QD, treatment-naive people living with HIV-1, phase IIa; cited from earlier work
# [4] = GSK'254 200 mg QD, healthy participants, previous studies; cited from earlier work
# [5] = part 2, GSK'254 100 mg (N = 40)
# [6] = part 2, GSK'254 500 mg (N = 40)
compound,measurement,setting,value
C=C(C)[C@@H]1CC[C@]2(NCCN3CCS(=O)(=O)CC3)CC[C@]3(C)[C@H](CC[C@@H]4[C@@]5(C)CC=C(C6=CC[C@@](CF)(C(=O)O)CC6)C(C)(C)[C@@H]5CC[C@]43C)[C@@H]12 [GSK'254],AE: Immune system disorders,[1]; [5],0 n (%)
same,AE: Infections and infestations,[1]; [5],0 n (%)
same,AE: Maculopapular rash,[1]; [5],1 (3) n (%)
same,AE: Medical device site dermatitis,[1]; [5],0 n (%)
same,AE: Nausea,[1]; [5],0 n (%)
same,AE: Nervous system disorders,[1]; [5],0 n (%)
same,AE: Renal and urinary disorders,[1]; [5],0 n (%)
same,AE: Reproductive system and breast disorders,[1]; [5],0 n (%)
same,"AE: Respiratory, thoracic, and mediastinal disorders",[1]; [5],1 (3) n (%)
same,AE: Skin and subcutaneous tissue disorders,[1]; [5],3 (8) n (%)
same,AE: Vessel puncture site pain,[1]; [5],0 n (%)
same,Any AE,[1]; [5],5 (13) n (%)
same,Any drug-related AE,[1]; [5],2 n (%) and 2 (5) n (%)
same,Drug-related AE: Abdominal pain,[1]; [5],0 n (%)
same,Drug-related AE: Acne,[1]; [5],2 (5) n (%)
same,Drug-related AE: Diarrhea,[1]; [5],0 n (%)
same,Drug-related AE: Fatigue,[1]; [5],0 n (%)
same,Drug-related AE: Gastrointestinal disorders,[1]; [5],0 n (%)
same,Drug-related AE: General disorders and administration site conditions,[1]; [5],0 n (%)
same,Drug-related AE: Maculopapular rash,[1]; [5],0 n (%)
same,Drug-related AE: Nausea,[1]; [5],0 n (%)
same,Drug-related AE: Pruritus,[1]; [5],1 (3) n (%)
same,Drug-related AE: Renal and urinary disorders,[1]; [5],0 n (%)
same,Drug-related AE: Skin and subcutaneous tissue disorders,[1]; [5],2 (5) n (%)
same,Drug-related AE: Urinary hesitation,[1]; [5],0 n (%)
same,AE: Abdominal pain,[1]; [6],1 (3) n (%)
same,AE: Acne,[1]; [6],0 n (%)
same,AE: Diarrhea,[1]; [6],6 n (%) and 6 (15) n (%)
same,AE: Gastrointestinal disorders,[1]; [6],7 (18) n (%)
same,AE: General disorders and administration site conditions,[1]; [6],3 (8) n (%)
same,AE: Immune system disorders,[1]; [6],0 n (%)
same,AE: Infections and infestations,[1]; [6],1 (3) n (%)
same,AE: Maculopapular rash,[1]; [6],1 (3) n (%)
same,AE: Medical device site dermatitis,[1]; [6],2 (5) n (%)
same,AE: Nausea,[1]; [6],2 (5) n (%)
same,AE: Nervous system disorders,[1]; [6],1 (3) n (%)
same,AE: Renal and urinary disorders,[1]; [6],0 n (%)
same,AE: Reproductive system and breast disorders,[1]; [6],0 n (%)
same,"AE: Respiratory, thoracic, and mediastinal disorders",[1]; [6],0 n (%)
same,AE: Skin and subcutaneous tissue disorders,[1]; [6],2 (5) n (%)
same,AE: Vessel puncture site pain,[1]; [6],0 n (%)
same,Any AE,[1]; [6],10 (25) n (%)
same,Any drug-related AE,[1]; [6],7 n (%) and 7 (18) n (%)
same,Drug-related AE: Abdominal pain,[1]; [6],1 (3) n (%)
same,Drug-related AE: Acne,[1]; [6],0 n (%)
same,Drug-related AE: Fatigue,[1]; [6],0 n (%)
same,Drug-related AE: Gastrointestinal disorders,[1]; [6],6 (15) n (%)
same,Drug-related AE: General disorders and administration site conditions,[1]; [6],0 n (%)
same,Drug-related AE: Maculopapular rash,[1]; [6],1 (3) n (%)
same,Drug-related AE: Nausea,[1]; [6],2 (5) n (%)
same,Drug-related AE: Pruritus,[1]; [6],0 n (%)
same,Drug-related AE: Renal and urinary disorders,[1]; [6],0 n (%)
same,Drug-related AE: Skin and subcutaneous tissue disorders,[1]; [6],1 (3) n (%)
same,Drug-related AE: Urinary hesitation,[1]; [6],0 n (%)
same,AUC,"[2]; human, plasma, oral, 100 mg",13.8 µg·h/mL
same,AUC,"[2]; human, plasma, oral, 500 mg",67.5 µg·h/mL
same,Cmax,"[2]; human, plasma, oral, 500 mg",4.26 µg/mL
same,"Cτ, geometric mean (%CVb)","[2]; part 2, GSK'254 100 mg QD 7 days",460 ng mL^−1 and 460 (40.3) ng mL^−1
same,"Cτ, geometric mean (%CVb)","[2]; part 2, GSK'254 500 mg QD 7 days",2140 ng mL^−1 and 2140 (46.6) ng mL^−1
same,Geometric mean steady-state exposure values with GSK'254 500 mg relative to GSK'254 100 mg,"[2]; part 2, QD 7 days",~ 5 fold
same,Mean reduction from baseline in HIV-1 RNA,[3],2 log10 copies/mL
same,Geometric mean Cmax,[4],1.04 to 1.78 µg/mL
